PfGluPho inh: PfG6PD (Plasmodium falciparum) enzyme inhibition; PfGluPho enzyme, NADPH resazurin-diaphorase fluorescence; inhibition, % at 20 µM; 0.78% of 350,000 active;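 active = inhibition reaching at least a set limit at 20 µM in the primary screen, cut at about 59% in these data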;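 note: 0% = DMSO wells with substrate and 100% = DMSO wells lacking glucose-6-phosphate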
HKDC1 inh: blocks human hexokinase HKDC1 activity; AID 493160; Q2TB90; 0.16% of 340,000 active; inhibition, % at 20 µM; recombinant HKDC1, G6PDH/diaphorase resazurin coupled fluorescence;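 active = inhibition above about 35% when tested at 20 µM, limit read from the data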;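 note: plate controls were DMSO wells with enzyme for no effect and DMSO wells lacking enzyme for full effect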
Target sequence (Q2TB90 whole entry, looked up): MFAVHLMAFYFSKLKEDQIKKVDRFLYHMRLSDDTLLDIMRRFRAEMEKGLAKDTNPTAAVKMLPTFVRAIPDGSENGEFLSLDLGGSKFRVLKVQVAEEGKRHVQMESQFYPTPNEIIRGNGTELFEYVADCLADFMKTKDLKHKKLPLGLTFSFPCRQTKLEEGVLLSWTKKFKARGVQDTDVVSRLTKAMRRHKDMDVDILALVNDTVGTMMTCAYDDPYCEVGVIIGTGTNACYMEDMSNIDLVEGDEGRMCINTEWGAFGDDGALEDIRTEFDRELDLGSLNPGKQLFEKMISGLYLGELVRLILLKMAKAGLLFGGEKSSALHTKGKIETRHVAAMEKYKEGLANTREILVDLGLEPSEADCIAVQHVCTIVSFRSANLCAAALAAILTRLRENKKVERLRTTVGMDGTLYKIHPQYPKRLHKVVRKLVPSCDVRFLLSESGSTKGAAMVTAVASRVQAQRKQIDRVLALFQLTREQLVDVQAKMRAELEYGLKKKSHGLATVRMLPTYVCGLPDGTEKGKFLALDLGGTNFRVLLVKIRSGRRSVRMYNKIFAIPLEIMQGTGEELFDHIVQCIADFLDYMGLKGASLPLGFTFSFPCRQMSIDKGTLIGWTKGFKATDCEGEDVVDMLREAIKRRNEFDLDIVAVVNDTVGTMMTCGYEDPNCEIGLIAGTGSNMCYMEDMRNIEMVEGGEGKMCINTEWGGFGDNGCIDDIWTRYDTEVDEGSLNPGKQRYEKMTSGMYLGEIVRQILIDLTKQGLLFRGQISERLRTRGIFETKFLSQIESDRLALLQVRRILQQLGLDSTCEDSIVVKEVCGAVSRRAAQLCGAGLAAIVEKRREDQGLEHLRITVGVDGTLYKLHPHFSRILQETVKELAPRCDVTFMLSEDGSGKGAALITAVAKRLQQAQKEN
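Assay system – recombinant HKDC1 (HK5) hexokinase enzyme, produced in-house · Input – HKDC1 at 5 µg/mL · Reagent – glucose plus 1 mM ATP as hexokinase substrates · Timing – 90 min reaction incubation at room temperature, dark · Measured by – G6PDH/diaphorase-coupled fluorescence, 1 mM NADP, 100 µM resazurin, 525/613 nm · Benchmarks – DMSO-enzyme wells negative, buffer-substituted wells positive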
G6PDH CS: inhibits Leuconostoc G6PDH, flagging false hits in G6PDH-based assays | 0.12% of 200,000 active | inhibition, % at 5 µM | AID 1020 | Purified L. mesenteroides G6PDH, diaphorase/resazurin coupled fluorescence, 45 min; in the data active = inhibition above about 50%
Diaphorase inh: counter-screen for diaphorase-based assays: diaphorase inhibitors and chemical oxidizers. diaphorase resazurin-to-resorufin fluorescence, NADH, 16 min; bacterial (C. kluyveri) enzyme, not human. inhibition, % at 20 µM. 0.69% of 190,000 active. AID 1217;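 active = primary screen inhibition at 20 µM above a set limit, cut at about 50% in these data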;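 note: plate controls were DMSO with full reaction for no effect and wells lacking NADH for full effect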
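controls = No-NADH positive control and DMSO neutral control | system = Clostridium kluyveri diaphorase enzyme | timing = reaction incubation of 16 min at room temperature | signal = resorufin fluorescence 544/590 nm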
Diaph act CS: counter-screen for diaphorase-based assays: diaphorase activators and chemical reducers; Diaphorase/resazurin coupled assay, resorufin fluorescence, 16 min; active compounds read high; 1 = vehicle wells, 0 = NADH-free wells; activation factor at 20 µM; 0.005% of 190,000 active;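 active = diaphorase activity raised at least twofold by the compound at 20 µM; inactive = activation factor below 2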
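System – purified diaphorase enzyme from Clostridium kluyveri · Input – enzyme 0.07 U/mL final · Also added – final NADH 0.114 mM, resazurin 0.1 mM · Measured by – fluorescence of resorufin, 544 nm excitation, 590 nm emission · Timing – 16 min enzyme reaction, ambient temperature · Measure – resorufin increase flagging diaphorase activators or reducers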
PfG6PD confirm: PfG6PD inhibition, single-dose confirmed | 34% of 2,400 active | AID 504753 | inhibition, % at 20 µM | recombinant PfGluPho, NADPH-diaphorase-resazurin fluorescence | shares compounds with PfGluPho inh;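 active = inhibition of at least 50% at 20 µM in any single replicate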;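 note: 0% = DMSO with substrate and 100% = DMSO lacking glucose-6-phosphate substrate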
Diaph ctr 10uM: diaphorase inhibition or oxidation at 10 uM NADPH. shares compounds with PfGluPho inh. 39% of 820 active. inhibition, % at 20 µM. AID 504862. diaphorase-coupled resazurin reduction, fluorescence, NADPH 10 uM;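 active = average inhibition reaching 50% or more with the compound at 20 µM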;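 note: resorufin red fluorescence formed as diaphorase reduces resazurin using NADPH; 0% = DMSO with enzyme and 100% = DMSO without enzyme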
Diaph ctr 30uM: inhibits diaphorase or oxidizes, flagging false PfG6PD hits; 29% of 820 active; inhibition, % at 20 µM; shares compounds with PfGluPho inh; AID 504863; Diaphorase/resazurin coupled assay, resorufin fluorescence, 30 uM NADPH;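 active = inhibition averaging 50% or more, tested at 20 µM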;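 note: 0% = DMSO with enzyme and 100% = DMSO wells lacking diaphorase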
* = called active by the depositor; · = not tested or not shown. This is a sample that favours compounds with a hit; in the whole collection about 1.2% have one here.

SMILES	PfGluPho inh	HKDC1 inh	G6PDH CS	Diaphorase inh	Diaph act CS	PfG6PD confirm	others
COc1ccc2cc(C3=CC(=O)CC(C)(C)C3=O)ccc2c1	-3.5	·	·	·	·	·
COc1ccc(C2C(C(=O)NCc3ccccn3)CCC(=O)N2c2cc(OC)c(OC)c(OC)c2)cc1 (configuration not stated)	-7.0	-2.2	3.5	1.6	1	·
COC1=CC(=O)C=C(OC)C1(O)CC(C)=O	68.5*	17.1	·	·	·	53.9*	Diaph ctr 10uM=-7.1;Diaph ctr 30uM=-13.6
Cc1cc(C(=O)N/N=C/c2cccc([N+](=O)[O-])c2)c(C)n1-c1ccccc1	59.7*	-1.8	-7.3	18.7	0.8	28.4
Cc1ccc(-c2nc3cc(NS(=O)(=O)c4ccc(C)cc4)ccc3o2)cc1	22.0	-3.7	5.6	24.5	0.8	·
O=S(=O)(Nc1ccccc1F)c1cccc(NC(=S)NCCN2CCOCC2)c1	96.2*	-17.7	·	·	·	77.2*	Diaph ctr 10uM=-0.5;Diaph ctr 30uM=-10.0
CC(NC(=O)C1C(=O)N(CCO)C2(C)CC1c1ccccc1O2)c1ccccc1 (configuration not stated)	1.2	-2.9	-1.4	2.8	1	·
C#CCOCCOCCOCCNc1nc(N2CCN(C(=O)Cn3cc(CCO)nn3)CC2)nc(N2CCN(C(=O)Cn3cc(CCCCN)nn3)CC2)n1	42.0	-3.6	·	·	·	·
CCn1cc(CN2CCC(n3nccc3NC(=O)c3ccccc3C)CC2)cn1	0.2	-0.2	·	·	·	·
Cc1ccc(SCCc2cc[n+](CC(=O)c3ccccc3)cc2)cc1	34.1	-1.6	0.2	-44.6	1.4	·
CCn1cc(/C=C(\NC(=O)c2ccccc2OC)C(=O)N2CCOCC2)c2ccccc21	19.8	·	·	·	·	·
CC(C)/C=C/CN1CCN(CCCc2ccccc2)C(CCO)C1 (configuration not stated)	-2.0	-7.7	·	·	·	·
COCCN(CCOC)Cc1c(O)ccc2c1O/C(=C\c1ccc(C)o1)C2=O	62.9*	5.5	·	·	·	8.3
Cc1cc(=O)[nH]c(SCC(=O)NC2CCCc3ccccc32)n1 (configuration not stated)	-24.2	9.1	·	·	·	·
COc1ccc(CC(=S)N2CCOCC2)cc1	66.0*	-12.2	-4.4	3.1	1	9.6
CCCCn1c(N)c(N(CC(C)C)C(=O)CCNC(=O)c2ccc([N+](=O)[O-])cc2)c(=O)[nH]c1=O	-16.3	-3.1	·	·	·	·
Nc1nc(-c2ccc(Br)cc2)cs1	5.2	3.4	1.3	16.8	0.8	·
O=[N+]([O-])c1cc(S(=O)(=O)NCCN2CCOCC2)ccc1Sc1nnnn1-c1ccccc1	1.3	9.4	5.0	23.9	0.8	·
O=C(Nc1ccc(N2CCCC2)c(Cl)c1)c1ccc2c(c1)OCCO2	67.4*	1.2	·	·	·	9.5
CCc1ccc(NC(=O)CCc2nnc3ccc(N4CCCC4)nn23)cc1	-3.3	3.2	·	·	·	·
C/C(N)=C(/C#N)C(=O)COC(=O)c1ccc(NC(N)=O)cc1	-29.0	-5.8	·	·	·	·
COc1ccc(OCC(O)CNS(=O)(=O)c2ccc(NC(C)=O)cc2)cc1 (configuration not stated)	-4.4	6.4	·	·	·	·
O=C(Nc1nnc(S(=O)(=O)N2CCOCC2)s1)c1ccc(Cl)cc1	104.5*	-1.2	·	·	·	72.2*	Diaph ctr 10uM=71.8*;Diaph ctr 30uM=53.5*
O=C1c2cc([N+](=O)[O-])ccc2-c2cc(Br)c(N=C(NO)C(F)(F)F)cc21	16.9	3.9	·	·	·	·
O=C(Nc1ccc(Br)cc1)c1cc2ccccn2n1	71.2*	-5.0	·	·	·	28.6
SMILES	PfGluPho inh	HKDC1 inh	G6PDH CS	Diaphorase inh	Diaph act CS	PfG6PD confirm	others
Cc1ccc([C@H]2C[C@H](n3cc(-c4ccc(F)cc4)nn3)[C@@H](O)CN2CC2CCCCC2)cc1	37.9	·	·	·	·	·
O=C(N/N=C/c1cccc2ccccc12)c1ccccc1Cl	82.6*	1.3	·	·	·	46.1
CC(C)(C)c1ccc(S(=O)(=O)/N=C2\C=C(NS(=O)(=O)c3ccccc3)C(=O)c3ccccc32)cc1	4.8	26.7	·	·	·	·
COc1cc(-c2cc(=O)c3c(O)c(OC)c(OC)c(O)c3o2)ccc1O	88.1*	4.2	20.5	66.5*	0.3	82.1*	Diaph ctr 10uM=46.5;Diaph ctr 30uM=24.8
CCCN1C(=O)/C(=c2\sc3nc(=O)c(Cc4ccc(C)cc4)nn3c2=O)c2ccccc21	34.5	8.8	16.0	28.2	0.7	·
O=c1c2ccccc2[nH]c(=S)n1CCCN1CCOCC1	7.0	-1.6	-1.6	24.8	0.8	·
O=C(CSc1nc2ncc(Cl)cc2[nH]1)NCC(=O)Nc1ccc(F)c(F)c1F	79.0*	-0.2	·	·	·	31.1
COc1c(O)c(O)c2oc(-c3ccccc3)cc(=O)c2c1OC	98.0*	8.2	21.2	48.7	0.5	79.3*	Diaph ctr 10uM=67.0*;Diaph ctr 30uM=30.0
Oc1ccc(/C=N/N=C(c2ccccc2)c2ccccc2)c(O)c1O	74.6*	19.5	-28.1	75.0*	0.3	72.5*	Diaph ctr 10uM=50.7*;Diaph ctr 30uM=34.6
COC(=O)CCN(c1ccccc1)S(=O)(=O)c1cc(-c2cc(C)no2)ccc1C	-14.2	-3.6	·	·	·	·
Oc1cc2c(cc1O)C1c3ccc(O)c(O)c3OCC1(O)C2 (configuration not stated)	113.1*	6.5	32.5	78.2*	0.2	105.9*	Diaph ctr 10uM=74.1*;Diaph ctr 30uM=46.9
O=c1c2c3nc4ccccc4nc3n(-c3ccc4c(c3)OCCO4)c2ncn1CC1CCCO1 (configuration not stated)	·	·	0.5	5.7	0.9	·
Cc1ccccc1-n1c(-c2ccc3ccccc3n2)n[nH]c1=S	68.8*	1.0	·	·	·	56.4*	Diaph ctr 10uM=15.4;Diaph ctr 30uM=17.4
CC(C)(C)NC(=O)CN(C(=O)CCC(=O)Nc1nccs1)c1ccccc1F	-10.8	·	·	·	·	·
COC(=O)CCC(=O)OC1(C)C(=O)C2=CN(Cc3ccc(OC)cc3)C(c3ccc(OC)cc3)=CC2=C(Br)C1=O (configuration not stated)	54.4	32.2	·	·	·	·
C[N+]1=C(/C=C/Nc2ccccc2Cl)C(C)(C)c2ccccc21	-6.1	13.1	-5.7	11.3	0.9	·
O=S(=O)(Nc1ccc2oc(-c3ccccc3)nc2c1)c1ccccc1	88.0*	6.0	6.4	16.2	0.8	37.7
Cc1ccc(NC(=O)C2C(=O)N(CCO)C3(C)CC2c2ccccc2O3)cc1 (configuration not stated)	65.1*	1.6	6.3	1.8	1	33.0
CCOC(=O)c1sc(N)c(C(=O)Nc2ccccc2OC)c1C	66.1*	-13.9	-0.1	9.7	0.9	39.1
Nc1ccc(Cc2ccc(N)c(O)c2)cc1O	71.9*	3.1	27.4	14.4	0.9	45.5
